Assay results published in ChEMBL document CHEMBL4680130, “Substituted 4-phenylthiazoles: Development of potent and selective A, A and dual A/A adenosine receptor antagonists” (Eur J Med Chem, 2020).

How the values were obtained:
Adenosine receptor A2a [1] = target: Adenosine receptor A2a (Rattus norvegicus, UniProt P30543); assay: Displacement of [3H]MSX2 from adenosine receptor A2A in rat brain striatum membranes incubated for 30 mins by radioligand competition assay; format: cell membranes, Cell membrane
[2] = target: T1, Adenosine receptor A3 (Homo sapiens) (UniProt P0DMS8); assay: Displacement of [3H]PSB-11 from human adenosine receptor A3 expressed in CHO cell membranes at 0.1 uM incubated for 60 mins by radioligand competition assay; conditions: Cell membrane, filed as antagonist, dose 0.1 µM
T1 sequence (whole entry): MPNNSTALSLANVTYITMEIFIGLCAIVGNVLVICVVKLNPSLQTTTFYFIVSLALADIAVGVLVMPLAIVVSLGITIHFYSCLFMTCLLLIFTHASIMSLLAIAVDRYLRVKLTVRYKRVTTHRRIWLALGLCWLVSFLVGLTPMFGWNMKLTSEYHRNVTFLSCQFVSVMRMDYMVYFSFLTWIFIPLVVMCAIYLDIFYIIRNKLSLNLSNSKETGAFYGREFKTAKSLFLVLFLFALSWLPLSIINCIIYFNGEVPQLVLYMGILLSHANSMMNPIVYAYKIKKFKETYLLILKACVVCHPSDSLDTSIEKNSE
Outline: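 CHO membranes expressing human A3, [3H]PSB-11 0.5 nM. Nonspecific binding defined by 100 µM R-PIA. Adenosine deaminase preincubation 20 min, then 60 min at rt in 50 mM Tris-HCl pH 7.4 with 2.5% DMSO. Filtered on GF/B, scintillation counted.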

Adenosine receptor A2b = target: T2, Adenosine receptor A2b (Homo sapiens, UniProt P29275); assay: Displacement of [3H]PSB-603 from human adenosine receptor A2B expressed in CHO cell membranes incubated for 75 mins by radioligand competition assay; design: species or system Cell membrane
T2 sequence (P29275 whole entry): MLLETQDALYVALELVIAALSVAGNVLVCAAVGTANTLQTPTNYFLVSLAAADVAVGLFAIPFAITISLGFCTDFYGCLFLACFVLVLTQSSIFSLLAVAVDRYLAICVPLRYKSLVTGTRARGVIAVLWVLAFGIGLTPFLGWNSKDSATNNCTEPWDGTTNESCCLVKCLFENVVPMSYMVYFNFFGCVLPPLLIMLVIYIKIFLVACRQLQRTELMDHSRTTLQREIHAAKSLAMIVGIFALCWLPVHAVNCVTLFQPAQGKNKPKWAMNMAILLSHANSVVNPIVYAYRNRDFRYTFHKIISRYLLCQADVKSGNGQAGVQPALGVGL

[3] = target: Adenosine receptor A2a (Rattus norvegicus) (UniProt P30543); assay: Displacement of [3H]MSX2 from adenosine receptor A2A in rat brain striatum membranes at 0.1 uM incubated for 30 mins by radioligand competition assay relative to control; conditions: Cell membrane
Outline: (§1)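 A2A binding, [3H]MSX-2 1.0 nM. Membranes: rat brain striatum, or HEK293 cells expressing human A2A. Adenosine deaminase preincubation 20 min, then 30 min at rt in 50 mM Tris-HCl pH 7.4 with 2.5% DMSO. Nonspecific binding defined by 50 µM NECA. GF/B filtration, scintillation counting. Single-concentration percent inhibition, ≥3 experiments in duplicate or triplicate.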

Adenosine receptor A2a [4] = target: Adenosine receptor A2a (Homo sapiens, UniProt P29274); assay: Displacement of [3H]MSX2 from human adenosine receptor A2A expressed in HEK293 cell membranes at 0.1 uM incubated for 30 mins by radioligand competition assay relative to control; conditions: Cell membrane, in the assay text read “at 1 uM” for “at 0.1 uM”; outline: as §1
Adenosine receptor A2a (Homo sapiens, UniProt P29274), sequence (P29274 whole entry): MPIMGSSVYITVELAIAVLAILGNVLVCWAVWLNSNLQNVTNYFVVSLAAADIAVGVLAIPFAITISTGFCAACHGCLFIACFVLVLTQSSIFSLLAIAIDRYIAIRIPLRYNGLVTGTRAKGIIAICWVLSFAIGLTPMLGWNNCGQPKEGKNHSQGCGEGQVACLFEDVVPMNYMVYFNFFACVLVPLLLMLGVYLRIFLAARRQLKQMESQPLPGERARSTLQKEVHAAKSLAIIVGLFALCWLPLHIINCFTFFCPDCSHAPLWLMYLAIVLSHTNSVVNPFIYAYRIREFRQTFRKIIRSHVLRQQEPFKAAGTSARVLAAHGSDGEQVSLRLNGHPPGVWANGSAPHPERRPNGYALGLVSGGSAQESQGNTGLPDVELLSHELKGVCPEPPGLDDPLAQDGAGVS

Adenosine receptor A2a (Rattus norvegicus), sequence (P30543 whole entry): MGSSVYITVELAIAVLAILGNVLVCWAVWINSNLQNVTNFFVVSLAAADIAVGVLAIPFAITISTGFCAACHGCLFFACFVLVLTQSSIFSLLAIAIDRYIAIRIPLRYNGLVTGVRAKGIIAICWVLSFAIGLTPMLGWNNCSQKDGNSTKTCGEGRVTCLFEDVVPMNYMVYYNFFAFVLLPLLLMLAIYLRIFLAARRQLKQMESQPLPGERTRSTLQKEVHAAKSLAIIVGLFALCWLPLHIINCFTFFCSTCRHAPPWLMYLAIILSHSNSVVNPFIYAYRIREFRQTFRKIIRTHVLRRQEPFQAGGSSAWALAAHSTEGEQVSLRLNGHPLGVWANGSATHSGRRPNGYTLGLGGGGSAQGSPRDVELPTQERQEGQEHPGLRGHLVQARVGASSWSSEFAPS
Adenosine receptor A2a (Rattus norvegicus, UniProt P30543), sequence (P30543 whole entry): as above

Ki (Adenosine receptor A2a [1]): > 1000 nM
inhibition [2]: 45%
Ki (Adenosine receptor A2b): > 100 nM
inhibition [3]: 15%
inhibition (Adenosine receptor A2a [4]): 28%
SMILES: COc1ccc(C(=O)Nc2nc(-c3ccccc3)c(C(=O)c3ccc(C)cc3)s2)cc1
